Test results from ChEMBL document CHEMBL1126570, “Synthesis and cytotoxicity of potential tumor-inhibitory analogues of trimelamol (2,4,6-tris[(hydroxymethyl)methylamino]-1,3,5-triazine) having electron-withdrawing groups in place of methyl” (J Med Chem, 1993).
In brackets after ≈: the same amount, converted by molar mass.

Assays:
[1] = Aqueous solubility was determined; type: physicochemical
[2] = Half-life was determined in 0.9%sodium chloride at 5.2 pH at room temperature; type: ADME; settings: 0.9% sodium chloride solution, pH 5.2
Procedure, shortened: (§1)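 Compound added from 50 mM DMSO stock to 10 mL of medium in polypropylene tubes, final 100 μM; tubes held in water baths at 37 °C or ambient (20–24 °C). Remaining parent measured by HPLC on C8 column, UV 225 nm; t1/2 from semilog plot of peak area versus time. Run on at least two occasions, variation 2–22%.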

[3] = Half-life was determined in 5%dextrose at 4.0 pH at room temperature; type: ADME; settings: 5% dextrose solution, pH 4; procedure, shortened: as §1
[4] = Half-life was determined in water at 2.0 pH at 37 degree C; type: ADME; settings: pH 2; procedure, shortened: as §1
[5] = Half-life was determined in water at 5.0 pH at 37 degree C; type: ADME; settings: pH 5; procedure, shortened: as §1
[6] = Half-life was determined in water at 5.0 pH at room temperature; type: ADME; settings: pH 5; procedure, shortened: as §1
[7] = Half-life was determined in water at 7.5 pH at 37 degree C; type: ADME; settings: pH 7.5; procedure, shortened: as §1
[8] = Half-life was determined in water at 7.5 pH at room temperature; type: ADME; settings: pH 7.5; procedure, shortened: as §1
NCI-H69 = experiment: In vitro cytotoxicity against human small cell lung cancer H69 cell lines; type: functional, cell-based
Procedure, shortened: (§2)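 MTT assay on suspension lines dispersed to single cells (L1210 RPMI/10% DHS; ADJ/PC6 DMEM/20% DHS plus hydrocortisone, insulin; H69 RPMI/10% FCS; Walker 256 DMEM/10% DHS), 1×10^3–8×10^3 cells/well. Continuous exposure 72–144 h, 37 °C; MTT 4–5 h, plates spun, formazan in DMSO, A540 vs untreated control. 3–6 replicate wells, each assay at least twice.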

L1210 = experiment: In vitro cytotoxicity against L1210 murine lymphocytic leukemia cell lines; type: functional, cell-based; settings: Mus musculus; procedure, shortened: as §2
[9] = In vitro cytotoxicity against walker rat carcinoma 256 cell lines; type: functional; procedure, shortened: as §2
[10] = test system: ADJ/PC6 plasmacytoma (Mus musculus); experiment: In vitro cytotoxicity against PC6 murine plasmacytoma cell lines
[11] = In vitro cytotoxicity against GCT cell lines; type: functional, cell-based; settings: Homo sapiens
Procedure, shortened: (§3)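 MTT assay on GCT-27 and GCT-27/CisR (DMEM, 10% FCS, glutamine, hydrocortisone, insulin), trypsinized to single cells, 1×10^3–8×10^3 cells/well. Continuous drug exposure, 72–144 h at 37 °C, 8% CO2; MTT 4–5 h, formazan in DMSO, A540 (ref 690) as fraction of untreated control. 3–6 replicate wells per concentration, each assay at least twice.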

[12] = In vitro cytotoxicity against GCT / cisR cell lines; type: functional, cell-based; settings: Homo sapiens; procedure, shortened: as §3

Row | solubility [1] [µg/mL] | half-life [2] [h] | half-life [3] [h] | half-life [4] [h] | half-life [5] [h] | half-life [6] [h] | half-life [7] [h] | half-life [8] [h] | Compound | IC50 (NCI-H69) [µM] | IC50 (L1210) [µM] | IC50 [9] [µM] | IC50 [10] [µM] | IC50 [11] [µM] | IC50 [12] [µM]
1 | 1000 (≈ 3000 µM) | 135 | 180 | 5.83 | 16 | 102 | 4.58 | 75.2 | N#CCN(CO)c1nc(N(CO)CC#N)nc(N(CO)CC#N)n1 | 11.8 | 32.4 | 7.5 | 19.4 | – | –
2 | 4500 (≈ 17400 µM) | 4.58 | 5.83 | – | 3.33 | 13.7 | 2 | – | CN(CO)c1nc(N(C)CO)nc(N(C)CO)n1 [TRIMELAMOL] | 8.5 | 33.4 | 9.4 | 12.9 | 24.3 | 30.9
3 | 30 (≈ 64.9 µM) | 95 | 50 | 1 | – | – | 11.5 | 85 | OCN(CC(F)(F)F)c1nc(N(CO)CC(F)(F)F)nc(N(CO)CC(F)(F)F)n1 | 12.8 | 55.1 | 12.2 | 29.5 | – | –
4 | – | – | – | – | – | – | – | – | OCOCN(CC(F)(F)F)c1nc(N(CO)CC(F)(F)F)nc(N(CO)CC(F)(F)F)n1 | 13.4 | – | – | 29.8 | 25.8 | 23.7
5 | – | – | – | – | – | – | – | – | OCN(CC(F)(F)F)c1nc(NCC(F)(F)F)nc(NCC(F)(F)F)n1 | 42.3 | 83.2 | 22.5 | 77.6 | – | –
6 | – | – | – | – | – | – | – | – | CNc1nc(NCC(F)(F)F)nc(N(CO)CC(F)(F)F)n1 | 32.2 | 112 | 27.5 | 71.4 | – | –
7 | 30 (≈ 90.8 µM) | – | – | 0.667 | – | – | 7.5 | – | C#CCN(CO)c1nc(N(CO)CC#C)nc(N(CO)CC#C)n1 | 13.1 | 47.8 | 14.1 | 35.2 | 53.9 | 47.3
